ChEMBL document CHEMBL1132248, “2,4-Diphenyl furan diamidines as novel anti-Pneumocystis carinii pneumonia agents” (J Med Chem, 1999)
Values joined by “and” are separate entries in the source; they are usually repeats but may differ in a detail not shown here. Equal entries are not always repeated.

What was measured:
[1] = The compound was tested for the increase in thermal melting of d(CGCGAATTCGCG)2.
Nucleic Acid [2] = test system: Nucleic Acid
Rattus norvegicus [3] = test: Toxicity in immunosuppressed rat after administration of 10 uM/Kg/d.; assay type: organism-based; conditions: in vivo
Outline: (§1)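 Immunosuppressed rats with Pneumocystis carinii pneumonia; compounds given intravenously at the daily dose named in each line. Toxicity scored on a five-level scale from 0 to 5+; the paper calls the scores anecdotal rather than definitive. The same study scored lung cysts per gram against pooled saline controls (n = 46).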

Rattus norvegicus [4] = test: Percentage control of Pneumocystis carinii pneumonia in immunosuppressed rat at 10 uM/Kg/d administered intravenously.; assay type: functional
Outline: (§2)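 Immunosuppressed rats with Pneumocystis carinii pneumonia were given test agent intravenously. The read-out was cysts per g of lung tissue, expressed as percent of pooled saline-treated controls (n = 46). Values below 1% of control fall within experimental error.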

Rattus norvegicus [5] = test: Percentage control of Pneumocystis carinii pneumonia in immunosuppressed rat at 10 uM/Kg/d administered intravenously; assay type: functional; outline: as §2
Rattus norvegicus [6] = test: Toxicity in immunosuppressed rat after administration of 10 uM/Kg/d; assay type: organism-based; conditions: in vivo; outline: as §1
Nucleic Acid [7] = test system: Nucleic Acid; remark: listed apart in the source
Rattus norvegicus [8] = test: Percentage control of Pneumocystis carinii pneumonia in immunosuppressed rat at 22 uM/Kg/d administered intravenously; assay type: functional; outline: as §2
Rattus norvegicus [9] = test: Percentage control of Pneumocystis carinii pneumonia in immunosuppressed rat at 1 uM/Kg/d administered intravenously; assay type: functional; outline: as §2
Rattus norvegicus [10] = test: Toxicity in immunosuppressed rat after administration of 1 uM/Kg/d.; assay type: organism-based; conditions: in vivo; outline: as §1
Rattus norvegicus [11] = test: Toxicity in immunosuppressed rat after administration of 1 uM/kg/day; assay type: organism-based; conditions: in vivo; outline: as §1
Rattus norvegicus [12] = test: Toxicity in immunosuppressed rat after administration of 0.2 5 uM/Kg/d; assay type: organism-based; conditions: in vivo; outline: as §1
Rattus norvegicus [13] = test: Toxicity in immunosuppressed rat after administration of 5 uM/Kg/d; assay type: organism-based; conditions: in vivo; outline: as §1
Rattus norvegicus [14] = test: Percentage control of Pneumocystis carinii pneumonia in immunosuppressed rat at 0.25 uM/Kg/d administered intravenously; assay type: functional; outline: as §2
Rattus norvegicus [15] = test: Percentage control of Pneumocystis carinii pneumonia in immunosuppressed rat at 5 uM/Kg/d administered intravenously; assay type: functional; outline: as §2
Rattus norvegicus [16] = test: Percentage control of Pneumocystis carinii pneumonia in immunosuppressed rat at 20 uM/Kg/d administered intravenously; assay type: functional; outline: as §2

Row | SMILES | ΔTm [1] | ΔTm (Nucleic Acid [2]) | Toxicity (Rattus norvegicus [3]) | Control (Rattus norvegicus [5]) | also measured
1 | CC(C)C/N=C(/N)c1ccc(-c2coc(-c3ccc(/C(N)=N\CC(C)C)cc3)c2)cc1 | 9.3 | 20.4 |  |  | 
2 | Cl.Cl.N=C(NC1CC1)c1ccc(-c2coc(-c3ccc(C(=N)NC4CC4)cc3)c2)cc1 | 10.9 | 23.2 | 0 |  | Control (Rattus norvegicus [4]): 0.01%
3 | Cl.Cl.N=C(N)c1ccc(-c2coc(-c3ccc(C(=N)N)cc3)c2)cc1 | 9.1 | 19 |  | 0.3% | Toxicity (Rattus norvegicus [6]): 0
4 | c1cc(-c2coc(-c3ccc(C4=NCCN4)cc3)c2)ccc1C1=NCCN1 | 7.2 | 16.8 |  |  | 
5 | N=C(N)c1ccc(OCCCCCOc2ccc(C(=N)N)cc2)cc1 [PENTAMIDINE] | 4.8 |  |  |  | ΔTm (Nucleic Acid [7]): 12.6; Control (Rattus norvegicus [8]): 2.3%
6 | Cc1oc(-c2ccc(C(=N)N)cc2)c(C)c1-c1ccc(C(=N)N)cc1.Cl.Cl | 6.5 | 17 |  | 0.89% | 
7 | Cl.Cl.N=C(NC1CCCC1)c1ccc(-c2coc(-c3ccc(C(=N)NC4CCCC4)cc3)c2)cc1 | 13.6 | 20.4 | 0 | 0.16% | Control (Rattus norvegicus [9]): 1.79%; Toxicity (Rattus norvegicus [10]): 0
8 | CC(C)/N=C(/N)c1ccc(-c2coc(-c3ccc(/C(N)=N\C(C)C)cc3)c2)cc1.Cl.Cl | 10.9 | 17.6 |  | 0.04% and 0.08% | Toxicity (Rattus norvegicus [11]): 0; Toxicity (Rattus norvegicus [12]): 0; Toxicity (Rattus norvegicus [13]): 0; Toxicity (Rattus norvegicus [6]): 0; Control (Rattus norvegicus [14]): 110.5%; Control (Rattus norvegicus [15]): 0.08%; Control (Rattus norvegicus [16]): 0%
9 | Cc1oc(-c2ccc(/C(N)=N\C(C)C)cc2)c(C)c1-c1ccc(/C(N)=N\C(C)C)cc1.Cl.Cl | 5.4 | 12.5 | 0 | 24.43% | 
